Measurements reported in ChEMBL document CHEMBL4725360, “Optimization of Acetazolamide-Based Scaffold as Potent Inhibitors of Vancomycin-Resistant Enterococcus” (J Med Chem, 2020).
Converted amounts (≈) assume the structure as drawn. The source made the active and inactive calls. The rule behind the calls is not given here.

Columns and labels:
[1] = system: Enterococcus faecium; test: Antibacterial activity against Enterococcus faecium HM968 incubated for 18 to 20 hrs under aerobic condition by CLSI protocol based broth microdilution assay; format: functional; conditions: time hrs 18-20
How it was run: (§1)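 Broth microdilution per CLSI. Strains grown aerobically overnight on trypticase soy agar at 37 °C. Inoculum set to 0.5 McFarland, diluted in trypticase soy broth to about 5 × 10⁵ CFU/mL. Agents serially diluted, plates incubated aerobically at 37 °C for 18–20 h. MIC is the lowest concentration with no visible growth. Compound stocks 10 mg/mL in DMSO.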

[2] = system: Enterococcus faecium; test: Antibacterial activity against Enterococcus faecium NR-28978 incubated for 18 to 20 hrs under aerobic condition by CLSI protocol based broth microdilution assay; format: functional; conditions: time hrs 18-20; how it was run: as §1
[3] = system: Enterococcus faecium; test: Antibacterial activity against Enterococcus faecium NR-31903 incubated for 18 to 20 hrs under aerobic condition by CLSI protocol based broth microdilution assay; format: functional; conditions: time hrs 18-20; how it was run: as §1
[4] = system: Enterococcus faecium; test: Antibacterial activity against Enterococcus faecium NR-32065 incubated for 18 to 20 hrs under aerobic condition by CLSI protocol based broth microdilution assay; format: functional; conditions: time hrs 18-20; how it was run: as §1
[5] = system: Enterococcus faecium; test: Antibacterial activity against Enterococcus faecium NR-31914 incubated for 18 to 20 hrs under aerobic condition by CLSI protocol based broth microdilution assay; format: functional; conditions: time hrs 18-20; how it was run: as §1
[6] = system: Enterococcus faecium; test: Antibacterial activity against Enterococcus faecium NR-31916 incubated for 18 to 20 hrs under aerobic condition by CLSI protocol based broth microdilution assay; format: functional; conditions: time hrs 18-20; how it was run: as §1
[7] = system: Enterococcus faecium; test: Antibacterial activity against Enterococcus faecium NR-32052 incubated for 18 to 20 hrs under aerobic condition by CLSI protocol based broth microdilution assay; format: functional; conditions: time hrs 18-20; how it was run: as §1
[8] = system: Enterococcus faecium; test: Antibacterial activity against Enterococcus faecium NR-31971 incubated for 18 to 20 hrs under aerobic condition by CLSI protocol based broth microdilution assay; format: functional; conditions: time hrs 18-20; how it was run: as §1
[9] = system: Enterococcus faecalis; test: Antibacterial activity against Enterococcus faecalis HM-335 incubated for 18 to 20 hrs under aerobic condition by CLSI protocol based broth microdilution assay; format: functional; conditions: time hrs 18-20; how it was run: as §1
[10] = system: Enterococcus faecium; test: Bacteriostatic activity against Enterococcus faecium ATCC 700221 assessed as reduction in bacterial burden at 5 times MIC preincubated for 24 hrs followed by replating on soya agar plates and measured after 16 hrs by time-kill assay; format: functional, organism-based
How it was run: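 E. faecium ATCC 700221 overnight culture diluted in trypticase soy broth to 3.5 × 10⁶ CFU/mL. […] Samples taken at 2, 4, 6, 8, 12 and 24 h, diluted in PBS and plated on trypticase soy agar. Colonies counted after 16 h at 37 °C. Detection limit 100 CFU/mL. Two-way ANOVA with Dunnett's test.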

[11] = system: Enterococcus faecium; test: Antibacterial activity against Enterococcus faecium NR-31972 incubated for 18 to 20 hrs under aerobic condition by CLSI protocol based broth microdilution assay; format: functional; conditions: time hrs 18-20; how it was run: as §1
[12] = system: Enterococcus faecium; test: Antibacterial activity against Enterococcus faecium ATCC 700221 by CLSI protocol based assay; format: functional; how it was run: as §1

Row | MIC [12] [µg/mL] | SMILES | MIC [1] [µg/mL] | MIC [2] [µg/mL] | MIC [3] [µg/mL] | MIC [4] [µg/mL] | MIC [5] [µg/mL] | MIC [6] [µg/mL] | MIC [7] [µg/mL] | MIC [8] [µg/mL] | MIC [9] [µg/mL] | Activity [10] | MIC [11] [µg/mL]
1 | – | CC(=O)NC[C@H]1CN(c2ccc(N3CCOCC3)c(F)c2)C(=O)O1 [LINEZOLID] | 0.5 (≈ 1.48 µM) | 1 (≈ 2.96 µM) | 1 (≈ 2.96 µM) | 0.25 (≈ 0.741 µM) | 1 (≈ 2.96 µM) | 1 (≈ 2.96 µM) | 0.5 (≈ 1.48 µM) | 1 (≈ 2.96 µM) | 0.5 (≈ 1.48 µM) | Active | 0.5 (≈ 1.48 µM)
2 | 4 (≈ 16.9 µM) | CC(=O)/N=c1/sc(S(N)(=O)=O)nn1C [METHAZOLAMIDE] | – | – | – | – | – | – | – | – | – | – | –
